According to ChEMBL document CHEMBL1154914, “Orally bioavailable anti-HBV dinucleotide acyloxyalkyl prodrugs” (Bioorg Med Chem Lett, 2010):
pEC50: −log10 of the molar value. Activity calls are given as the source filed them. The calls are words filed in the database; no cut-off is given here.

Legend:
[1] = Cytotoxicity against MDBK cells after 24 hrs by MTT assay; type: cell-based, Bos taurus; settings: cattle
[2] = Cytotoxicity against african green monkey Vero cells after 24 hrs by MTT assay; type: cell-based; settings: chlorocebus sabaeus
[3] = Cytotoxicity against human HFF cells after 24 hrs by MTT assay; type: cell-based
[4] = Half life in simulated gastric fluid after 1 hr by reverse phase HPLC; type: physicochemical
Summary of the method: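 Prodrug stock of 2 mg/200 μL DMSO, diluted 1:20 in USP simulated gastric fluid and held at 37 °C for 1 h. Timed aliquots were quenched with methanol, brought to pH 6.0 with NH4OAc/NaOH, centrifuged and concentrated. Read by reversed-phase C18 HPLC using a 30 min gradient from 0.1 M NH4OAc to 80:20 CH3CN:NH4OAc at 1 mL/min.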

[5] = Half life in simulated intestinal fluid after 1 hr by reverse phase HPLC; type: physicochemical
Summary of the method: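 Prodrug stock (2 mg per 200 μL DMSO) diluted 1:20 into simulated intestinal fluid and held at 37 °C for 1 h. Aliquots at selected times were quenched with methanol, brought to pH 6.0 with NH4OAc/NaOH, centrifuged, concentrated and redissolved in 0.1 M NH4OAc. Analysed by reversed-phase C18 HPLC with photodiode-array detection, 0.1 M NH4OAc to 80:20 CH3CN:NH4OAc gradient over 30 min.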

Hepatitis B virus [6] = assay: Antiviral activity against wild type HBV infected in HepG2.2.15 cells assessed as nucleic acid and protein levels dosed daily for 9 days and measured 24 hrs after last treatment by Southern blot hybridization; type: functional, organism-based, HepG2 2.2.15; settings: for pEC50: Hepatitis B virus, HepG2 2.2.15
Hepatitis B virus [7] = assay: Antiviral activity against 3TC-resistant HBV with polymerase L180M mutation infected in HepG2.2.15 cells assessed as nucleic acid and protein levels dosed daily for 9 days and measured 24 hrs after last treatment by Southern blot hybridization; type: functional, organism-based, HepG2 2.2.15; settings: for pEC50: Hepatitis B virus, HepG2 2.2.15
Hepatitis B virus [8] = assay: Antiviral activity against 3TC-resistant HBV with polymerase M204V mutation infected in HepG2.2.15 cells assessed as nucleic acid and protein levels dosed daily for 9 days and measured 24 hrs after last treatment by Southern blot hybridization; type: functional, organism-based, HepG2 2.2.15; settings: for pEC50: Hepatitis B virus, HepG2 2.2.15
Hepatitis B virus [9] = assay: Antiviral activity against 3TC-resistant HBV with polymerase M204I mutation infected in HepG2.2.15 cells assessed as nucleic acid and protein levels dosed daily for 9 days and measured 24 hrs after last treatment by Southern blot hybridization; type: functional, organism-based, HepG2 2.2.15; settings: for pEC50: Hepatitis B virus, HepG2 2.2.15
Hepatitis B virus [10] = assay: Antiviral activity against 3TC-resistant HBV with polymerase LMMV mutation infected in HepG2.2.15 cells assessed as nucleic acid and protein levels dosed daily for 9 days and measured 24 hrs after last treatment by Southern blot hybridization; type: functional, organism-based, HepG2 2.2.15; settings: for pEC50: Hepatitis B virus, HepG2 2.2.15
Hepatitis B virus [11] = assay: Antiviral activity against ADV-resistant HBV N236T mutation infected in HepG2.2.15 cells assessed as nucleic acid and protein levels dosed daily for 9 days and measured 24 hrs after last treatment by Southern blot hybridization; type: functional, organism-based, HepG2 2.2.15; settings: for pEC50: Hepatitis B virus, HepG2 2.2.15
Hepatitis B virus [12] = assay: Antiviral activity against HBV infected in mouse assessed as liver HBV DNA level at 300-400 mg/kg, po QD for 14 days by Southern blotting; type: functional, organism-based
Summary of the method: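 HBV transgenic mice, pre-biopsied for liver HBV DNA and block-randomized (8/group). Dosed 300 to 400 mg/kg by oral gavage once daily for 14 days in 0.05 M citric acid pH 2.4 (0.1 mL per 20 g). Liver Southern blot with a 32P HBV genomic probe, hybridized overnight at 60°C and read by phosphorimaging. Viral DNA was ratioed to the transgene band (1.3 copies/cell). ADV was the positive control.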

Mus musculus = assay: Toxicity against HBV infected mouse at 300-400 mg/kg, po QD for 14 days; type: organism-based; settings: in vivo, 336 h
Hepatitis B virus [13] = assay: Antiviral activity against HBV infected in mouse assessed as reduction in liver HBV DNA level dosed po QD for 14 days by Southern blotting; type: functional, organism-based
Summary of the method: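 HBV transgenic mice, pre-biopsied for liver HBV DNA and block-randomized (8/group). Gavaged at 1, 5, 10 or 100 mg/kg once daily for 14 days in 0.05 M citric acid pH 2.4, against placebo and an ADV control. Liver taken after the last dose. HBV DNA by Southern blot with a 32P genomic probe and phosphorimaging, normalized to the transgene band (1.3 copies/cell).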

half-life [5] [h] | Compound | CC50 at 24 h [1] [µM] | CC50 at 24 h [2] [µM] | CC50 at 24 h [3] [µM] | half-life [4] [h] | EC90 (Hepatitis B virus [6]) [µM] | pEC50 (Hepatitis B virus [6]) | EC90 (Hepatitis B virus [7]) [µM] | pEC50 (Hepatitis B virus [7]) | EC90 (Hepatitis B virus [8]) [µM] | pEC50 (Hepatitis B virus [8]) | EC90 (Hepatitis B virus [9]) [µM] | pEC50 (Hepatitis B virus [9]) | EC90 (Hepatitis B virus [10]) [µM] | pEC50 (Hepatitis B virus [10]) | EC90 (Hepatitis B virus [11]) [µM] | pEC50 (Hepatitis B virus [11]) | Activity (Hepatitis B virus [12]) | Activity (Mus musculus) | Activity (Hepatitis B virus [13])
1 | CO[C@@H]1[C@H](OP(=O)(S)OC[C@H]2O[C@@H](n3cnc4c(N)ncnc43)C[C@@H]2O)[C@@H](CO)O[C@H]1n1ccc(=O)[nH]c1=O (stereo partly drawn) [INARIGIVIR] | > 1000 | > 1000 | > 1000 | < 0.25 |  |  |  |  |  |  |  |  |  |  |  |  |  |  | 
 | CO[C@@H]1[C@H](OP(=O)(OC[C@H]2O[C@@H](n3cnc4c(N)ncnc43)C[C@@H]2O)SCOC(=O)OC(C)C)[C@@H](CO)O[C@H]1n1ccc(=O)[nH]c1=O (stereo partly drawn) [INARIGIVIR SOPROXIL] | > 1000 | > 1000 | > 1000 | > 1 | 8.5 | 5.60 | 8.6 | 5.68 | 8.3 | 5.62 | 9.2 | 5.52 | 9.3 | 5.51 | 8.7 | 5.55 | Active | Non-toxic | Dose-dependent effect
 | Nc1ccn([C@@H]2CS[C@H](CO)O2)c(=O)n1 [LAMIVUDINE] |  |  |  |  | 0.7 | 6.70 | 20 | 5.28 | >100 | < 4.00 | >100 | < 4.00 | >100 | < 4.00 | 0.8 | 6.70 |  |  | 
 | CC(C)(C)C(=O)OCOP(=O)(COCCn1cnc2c(N)ncnc21)OCOC(=O)C(C)(C)C [ADEFOVIR DIPIVOXIL] |  |  |  |  | 7 | 5.82 | 8.2 | 5.68 | 7.2 | 5.74 | 8 | 5.70 | 8.3 | 5.66 | 29 | 5.12 |  |  | 
 | CO[C@@H]1[C@H](OP(=O)(OC[C@H]2O[C@@H](n3cnc4c(N)ncnc43)C[C@@H]2O)SCOC(=O)C(C)(C)C)[C@@H](CO)O[C@H]1n1ccc(=O)[nH]c1=O (stereo partly drawn) | > 1000 | > 1000 | > 1000 | > 1 |  |  |  |  |  |  |  |  |  |  |  |  | Active |  | 
